The source made the active and inactive calls. The rule behind the calls is not given here.
Assays:
HCC827 [1] = assay: Cytotoxicity in human HCC827 cells assessed as reduction in cell viability incubated for 96 hrs by MTS method; type: functional
NCI-H1975 [2] = assay: Cytotoxicity in human NCI-H1975 cells assessed as reduction in cell viability incubated for 96 hrs by MTS method; type: functional
[3] = biological target: Epidermal growth factor receptor (Homo sapiens, UniProt P00533)
[4] = biological target: Epidermal growth factor receptor (Homo sapiens, UniProt P00533, L858R/T790M)
Epidermal growth factor receptor (Homo sapiens, UniProt P00533, L858R/T790M), sequence (P00533 25-1210 T790M/L858R limits assumed): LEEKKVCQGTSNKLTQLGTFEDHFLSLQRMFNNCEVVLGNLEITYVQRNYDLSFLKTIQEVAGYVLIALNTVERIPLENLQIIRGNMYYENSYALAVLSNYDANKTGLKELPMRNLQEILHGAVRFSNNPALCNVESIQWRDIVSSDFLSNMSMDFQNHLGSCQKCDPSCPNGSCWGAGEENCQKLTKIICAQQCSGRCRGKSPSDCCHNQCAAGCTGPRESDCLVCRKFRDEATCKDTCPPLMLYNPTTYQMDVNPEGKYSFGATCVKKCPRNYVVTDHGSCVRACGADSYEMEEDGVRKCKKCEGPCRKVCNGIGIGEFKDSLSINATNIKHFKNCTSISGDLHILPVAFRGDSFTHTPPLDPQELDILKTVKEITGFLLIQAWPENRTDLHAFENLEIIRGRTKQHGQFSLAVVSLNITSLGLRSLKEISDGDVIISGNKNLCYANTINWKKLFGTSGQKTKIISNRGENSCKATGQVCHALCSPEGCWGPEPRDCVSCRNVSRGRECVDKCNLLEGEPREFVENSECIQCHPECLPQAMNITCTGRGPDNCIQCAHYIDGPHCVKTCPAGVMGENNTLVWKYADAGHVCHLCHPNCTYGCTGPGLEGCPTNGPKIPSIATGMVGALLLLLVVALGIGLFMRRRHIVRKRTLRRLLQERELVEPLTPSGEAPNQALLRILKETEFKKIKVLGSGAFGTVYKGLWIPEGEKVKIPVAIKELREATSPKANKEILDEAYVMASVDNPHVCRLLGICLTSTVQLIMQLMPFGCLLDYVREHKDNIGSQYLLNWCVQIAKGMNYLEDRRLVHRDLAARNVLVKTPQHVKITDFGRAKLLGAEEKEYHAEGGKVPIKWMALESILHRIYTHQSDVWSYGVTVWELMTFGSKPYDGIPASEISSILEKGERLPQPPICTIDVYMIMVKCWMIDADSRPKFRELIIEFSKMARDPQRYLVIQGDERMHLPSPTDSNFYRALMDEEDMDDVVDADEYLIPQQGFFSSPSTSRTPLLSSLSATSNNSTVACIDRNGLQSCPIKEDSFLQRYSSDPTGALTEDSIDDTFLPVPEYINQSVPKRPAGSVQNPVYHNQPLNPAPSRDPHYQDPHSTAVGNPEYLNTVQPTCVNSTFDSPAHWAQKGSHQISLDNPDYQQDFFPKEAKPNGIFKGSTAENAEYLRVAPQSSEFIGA

[5] = Toxicity in nude BALB/c mouse xenografted with human NCI-H1975 cells assessed as induction of body weight loss at 15 mg/kg, po QD for 15 days relative to control; type: organism-based; conditions: in vivo, 360 h
Method in brief: (§1)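 H1975 cells were grown in RPMI1640 with 10% heat-inactivated FBS at 37 °C, 5% CO2, and passaged by trypsin-EDTA. 5x10^6 cells in 0.1 ml PBS were injected subcutaneously at the right flank of BALB/c nude mice. Oral QD dosing for 15 days began at a mean tumor size of 147 mm³, n = 5 per group.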

[6] = Oral bioavailability in rat at 20 mg/kg; type: ADME, organism-based; conditions: in vivo
Method in brief: (§2)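 Rat pharmacokinetics: single IV injection at 5 mg/kg or oral dosing at 20 mg/kg (23.6 mg/kg oral for one compound). Plasma parameters t1/2, CL, Vss, AUC(0-inf), Cmax, Tmax and oral bioavailability F were derived from the concentration–time profiles.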

[7] = Clearance in rat at 5 mg/kg, iv; type: ADME, organism-based; conditions: in vivo
NCI-H1975 [8] = assay: Antitumor activity against human NCI-H1975 cells xenografted in nude BALB/c mouse assessed as inhibition of tumor growth at 15 mg/kg, po QD for 15 days relative to control; type: functional; conditions: 360 h, read-out: TGI; method in brief: as §1
[9] = AUC (0 to infinity) in rat at 20 mg/kg, po; type: ADME, organism-based; set-up: dose 20 mg/kg, route oral, time infinity; conditions: in vivo; method in brief: as §2
[10] = Toxicity in nude BALB/c mouse xenografted with human NCI-H1975 cells assessed as drug tolerability at 15 mg/kg, po QD for 15 days relative to control; type: organism-based; conditions: in vivo, 360 h; method in brief: as §1
[11] = Toxicity in ICR mouse assessed as induction of fur loss in nose and abdomen area at 100 mg/kg, po QD for 2 weeks; type: organism-based; conditions: in vivo, 336 h
[12] = Tmax in rat at 20 mg/kg, po; type: ADME, organism-based; conditions: in vivo; method in brief: as §2
[13] = Toxicity in ICR mouse assessed as induction of skin rash at 100 mg/kg, po QD for 2 weeks; type: organism-based; conditions: in vivo, 336 h
[14] = Cmax in rat at 20 mg/kg, po; type: ADME, organism-based; set-up: dose 20 mg/kg, route oral; conditions: in vivo; method in brief: as §2
[15] = Toxicity in athymic NU-Fox1nu nude mouse xenografted with human HCC827 cells assessed as induction of body weight loss at 20 mg/kg, po dosed via gavage for 5 days/week for 2 consecutive weeks; type: organism-based; conditions: in vivo, 120 h
Method in brief: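 Male athymic NU-Fox1nu nude mice, 6–8 weeks old, were inoculated subcutaneously at the left flank with 5x10^6 HCC827 (exon 19 Del E746_A750) cells. Oral gavage began at a mean tumor size of about 500 mm³, in 1% methylcellulose/0.5% Tween 80/98.5% water, once daily on days 1-5 and 8-12. Tumor volume (V = 0.5 a × b², caliper) and body weight were tracked.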

[16] = AUC (0 to infinity) in rat at 5 mg/kg, iv; type: ADME, organism-based; set-up: dose 5 mg/kg, time infinity, route intravenous; conditions: in vivo
HCC827 [17] = conditions: Homo sapiens
[18] = Volume of distribution at steady state in rat at 5 mg/kg, iv; type: ADME, organism-based; conditions: in vivo, read-out: Vdss
[19] = Half life in rat at 5 mg/kg, iv; type: ADME, organism-based; conditions: in vivo
[20] = Half life in rat at 20 mg/kg, po; type: ADME, organism-based; conditions: in vivo; method in brief: as §2
A-431 = assay: Cytotoxicity in human A431 cells assessed as reduction in cell viability incubated for 96 hrs by MTS method; type: functional
[21] = Inhibition of GST-tagged human HER2 V777_G778insCG mutant mutant using poly(Glu, Tyr) 4:1 substrate incubated for 120 mins by kinase-Glo plus luminescent kinase assay
[22] = Inhibition of GST-tagged human EGFR D770GY mutant using poly(Glu, Tyr) 4:1 substrate incubated for 120 mins by kinase-Glo plus luminescent kinase assay
[23] = biological target: Epidermal growth factor receptor (Homo sapiens, UniProt P00533, D770-N771INSNPG); assay: Inhibition of GST-tagged human EGFR D770_N771insNPG mutant using poly(Glu, Tyr) 4:1 substrate incubated for 120 mins by kinase-Glo plus luminescent kinase assay
Epidermal growth factor receptor (Homo sapiens, UniProt P00533, D770-N771INSNPG), sequence (P00533 whole entry, looked up, stated change not applied): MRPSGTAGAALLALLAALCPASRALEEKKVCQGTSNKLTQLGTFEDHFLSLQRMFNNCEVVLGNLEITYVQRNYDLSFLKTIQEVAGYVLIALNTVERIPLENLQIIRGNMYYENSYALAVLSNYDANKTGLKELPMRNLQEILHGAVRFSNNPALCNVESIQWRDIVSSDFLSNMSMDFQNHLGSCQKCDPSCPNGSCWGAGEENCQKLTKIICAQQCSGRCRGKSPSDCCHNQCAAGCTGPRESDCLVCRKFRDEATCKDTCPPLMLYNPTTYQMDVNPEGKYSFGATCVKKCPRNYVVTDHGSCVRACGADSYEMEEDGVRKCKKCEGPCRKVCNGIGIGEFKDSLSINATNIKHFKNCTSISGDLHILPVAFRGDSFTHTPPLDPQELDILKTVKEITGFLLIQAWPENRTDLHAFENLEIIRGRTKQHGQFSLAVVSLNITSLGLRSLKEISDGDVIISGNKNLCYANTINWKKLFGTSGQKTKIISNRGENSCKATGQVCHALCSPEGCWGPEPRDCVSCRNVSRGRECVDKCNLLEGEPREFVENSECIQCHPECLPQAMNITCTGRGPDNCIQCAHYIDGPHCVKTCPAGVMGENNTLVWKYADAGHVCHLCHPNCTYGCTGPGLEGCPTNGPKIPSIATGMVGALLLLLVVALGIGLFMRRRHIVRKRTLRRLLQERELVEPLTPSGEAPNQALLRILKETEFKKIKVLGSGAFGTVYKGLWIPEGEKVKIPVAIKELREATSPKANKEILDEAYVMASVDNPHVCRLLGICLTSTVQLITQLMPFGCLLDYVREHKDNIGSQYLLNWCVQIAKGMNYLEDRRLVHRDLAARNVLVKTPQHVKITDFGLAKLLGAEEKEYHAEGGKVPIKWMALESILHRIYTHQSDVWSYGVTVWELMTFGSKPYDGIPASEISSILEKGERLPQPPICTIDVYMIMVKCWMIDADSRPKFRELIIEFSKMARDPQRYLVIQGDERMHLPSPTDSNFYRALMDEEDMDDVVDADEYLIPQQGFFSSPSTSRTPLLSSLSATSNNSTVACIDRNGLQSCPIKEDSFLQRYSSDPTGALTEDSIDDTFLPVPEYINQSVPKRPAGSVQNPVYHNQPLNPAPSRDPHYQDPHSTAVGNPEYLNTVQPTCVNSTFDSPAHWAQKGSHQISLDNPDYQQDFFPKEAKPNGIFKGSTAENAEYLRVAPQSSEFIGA

[24] = biological target: Epidermal growth factor receptor (Homo sapiens, UniProt P00533, A763-Y764INSFHEA); assay: Inhibition of GST-tagged human EGFR A763_Y764insFHEA mutant using poly(Glu, Tyr) 4:1 substrate incubated for 120 mins by kinase-Glo plus luminescent kinase assay
Epidermal growth factor receptor (Homo sapiens, UniProt P00533, A763-Y764INSFHEA), sequence (P00533 whole entry, looked up, stated change not applied): as above

Epidermal growth factor receptor (Homo sapiens, UniProt P00533), sequence (P00533 whole entry): as the sequence (P00533 whole entry, looked up, stated change not applied) above

| SMILES | IC50 [3] [nM] | IC50 [4] [nM] | CC50 (HCC827 [1]; Homo sapiens, HCC827, 96 h) [nM] | CC50 (NCI-H1975 [2]; Homo sapiens, NCI-H1975, 96 h) [nM] | also measured |
| --- | --- | --- | --- | --- | --- |
| CCOC(=O)/C=C/C(=O)Nc1cccc(-c2c(-c3ccccc3)oc3ncnc(N[C@H](CO)c4ccccc4)c23)c1 |  |  | 516 | 7010 |  |
| C=CC(=O)Nc1cccc(-c2coc3ncnc(N[C@H](CO)c4ccccc4)c23)c1 | 159 | > 10000 | 744 | > 20000 |  |
| C=CC(=O)Nc1cccc(-c2c(-c3ccccc3)oc3ncnc(N[C@@H](CO)c4ccccc4)c23)c1 |  |  |  |  | CC50 (HCC827 [1]): 840 nM; CC50 (NCI-H1975 [2]): 13400 nM |
| CN(C)C/C=C/C(=O)Nc1cccc(-c2c(-c3ccccc3)oc3ncnc(N[C@@H](CO)c4ccccc4)c23)c1 |  |  |  |  | CC50 (HCC827 [1]): 1050 nM |
| CN(C)C/C=C/C(=O)Nc1cc2c(Nc3ccc(F)c(Cl)c3)ncnc2cc1O[C@H]1CCOC1 [AFATINIB] |  |  | 14 | 224 | Activity [5]: Non-Toxic; bioavailability [6]: 15.9%; clearance [7]: 79.2 mL/min/kg; inhibition in vivo at 15 mg/kg (NCI-H1975 [8]): 65%; AUC(0-inf) [9]: 676 ng·h/mL; Activity [10]: Non-Toxic; Activity [11]: Toxic; Tmax [12]: 4.2 h; Activity [13]: Toxic; Cmax [14]: 75.2 ng/mL; Activity [15]: 5%; AUC(0-inf) [16]: 1060 ng·h/mL; TGI (HCC827 [17]): Active; Vd [18]: 28.7 L/kg; half-life [19]: 5.7 h; half-life [20]: 6 h |
| C=CC(=O)Nc1cccc(-c2c(Cl)sc3ncnc(N[C@H](CO)c4ccccc4)c23)c1 | 81 | 1080 | 51 | 8660 |  |
| C=CC(=O)Nc1cc(Nc2nccc(-c3cn(C)c4ccccc34)n2)c(OC)cc1N(C)CCN(C)C [OSIMERTINIB] |  |  |  |  | CC50 (A-431): […]; IC50 [21]: 3.31 nM; IC50 [22]: 0.858 nM |
| C=CC(=O)Nc1cccc(-c2csc3ncnc(N[C@H](CO)c4ccccc4)c23)c1 | 82 | 2320 | 56 | > 20000 |  |
| C=CC(=O)Nc1cccc(-c2c(-c3ccccc3OC)oc3ncnc(N[C@H](CO)c4ccccc4)c23)c1 |  |  | 34 | 4080 | CC50 (A-431; Homo sapiens, A-431, 96 h): > 8010 nM; IC50 [21]: 5.2 nM; IC50 [22]: 0.295 nM |
| C=CC(=O)Nc1cccc(-c2c(C)sc3ncnc(N[C@H](CO)c4ccccc4)c23)c1 | 107 | 1260 | 35 | 12600 |  |
| O=C(/C=C/CN1CCOCC1)Nc1cccc(-c2c(-c3ccccc3)oc3ncnc(N[C@H](CO)c4ccccc4)c23)c1 | 19 | 283 | 17 | 2830 |  |
| C=CC(=O)Nc1cccc(-c2noc3ncnc(N[C@H](CO)c4ccccc4)c23)c1 | 416 | 4630 | 105 | > 20000 |  |
| C=CC(=O)N1CCC(Oc2cc3c(Nc4ccc(Cl)c(Cl)c4F)ncnc3cc2OC)CC1 [POZIOTINIB] |  |  |  |  | CC50 (A-431; Homo sapiens, A-431, 96 h): 31 nM; IC50 [21]: 0.206 nM; IC50 [22]: 0.082 nM |
| OC[C@@H](Nc1ncnc2oc(-c3ccccc3)c(-c3ccccc3)c12)c1ccccc1 |  | > 10000 | 518 |  |  |
| C=CC(=O)Nc1cccc(-c2c(-c3ccccc3)oc3ncnc(N[C@H](CO)c4ccccc4)c23)c1 |  |  |  |  | bioavailability [6]: 5.5%; CC50 (HCC827 [1]): 24 nM; clearance [7]: 76.5 mL/min/kg; AUC(0-inf) [9]: 303 ng·h/mL; CC50 (NCI-H1975 [2]): 1260 nM; Tmax [12]: 1.2 h; Cmax [14]: 193 ng/mL; AUC(0-inf) [16]: 1100 ng·h/mL; Vd [18]: 2.3 L/kg; half-life [19]: 0.5 h; half-life [20]: 0.9 h |
| O=C(/C=C/c1ccccc1)Nc1cccc(-c2c(-c3ccccc3)oc3ncnc(N[C@H](CO)c4ccccc4)c23)c1 | 5000 | > 10000 | 1780 | > 20000 |  |
| C=CC(=O)Nc1cccc(-c2c(C)oc3ncnc(N[C@H](CO)c4ccccc4)c23)c1 | 62 | 1320 | 46 | > 20000 |  |

Second part, led by results:

| IC50 [3] [nM] | IC50 [4] [nM] | SMILES | CC50 (HCC827 [1]; Homo sapiens, HCC827, 96 h) [nM] | CC50 (NCI-H1975 [2]; Homo sapiens, NCI-H1975, 96 h) [nM] | also measured |
| --- | --- | --- | --- | --- | --- |
| 13 | 117 | CCN(C/C=C/C(=O)Nc1cccc(-c2c(-c3ccccc3)oc3ncnc(N[C@H](CO)c4ccccc4)c23)c1)CCO | 19 | 2410 |  |
| 136 | 650 | C=CC(=O)Nc1cccc(-c2c(-c3ccccc3)sc3ncnc(N[C@H](CO)c4ccccc4)c23)c1 | 146 | 10700 | CC50 (A-431; Homo sapiens, A-431, 96 h): > 20000 nM; IC50 [23]: 17.8 nM; IC50 [24]: 1.15 nM; IC50 [21]: 369 nM; IC50 [22]: 4.82 nM |
| 3060 | > 10000 | O=C(O)/C=C/C(=O)Nc1cccc(-c2c(-c3ccccc3)oc3ncnc(N[C@H](CO)c4ccccc4)c23)c1 | 4120 | > 20000 |  |
| 239 | > 10000 | C/C=C/C(=O)Nc1cccc(-c2c(-c3ccccc3)oc3ncnc(N[C@H](CO)c4ccccc4)c23)c1 | 307 | 13200 |  |
| 14 | 131 | CCN(CC)C/C=C/C(=O)Nc1cccc(-c2c(-c3ccccc3)oc3ncnc(N[C@H](CO)c4ccccc4)c23)c1 | 62 | 2480 |  |
| 3670 | 2460 | C=CS(=O)(=O)Nc1cccc(-c2c(-c3ccccc3)oc3ncnc(N[C@H](CO)c4ccccc4)c23)c1 | 2710 | 7240 |  |
| 64 | 6370 | CC#CC(=O)Nc1cccc(-c2c(-c3ccccc3)oc3ncnc(N[C@H](CO)c4ccccc4)c23)c1 | 182 | 6740 |  |
| > 10000 | > 10000 | CC(C)C/C=C/C(=O)Nc1cccc(-c2c(-c3ccccc3)oc3ncnc(N[C@H](CO)c4ccccc4)c23)c1 | 679 | > 20000 |  |
| 117 | 500 | C=CC(=O)Nc1cccc(-c2c(-c3ccccc3)oc3ncnc(N[C@H](C)c4ccccc4)c23)c1 | 58 | 4300 | CC50 (A-431; Homo sapiens, A-431, 96 h): 449 nM; IC50 [23]: 1.48 nM; IC50 [24]: 0.214 nM; IC50 [21]: 8.13 nM; IC50 [22]: 0.641 nM |
